bovine MsrA act = bovine methionine sulfoxide reductase A activation. purified bovine MsrA, absorbance read-out. activation, % at 10.6 µM. actives 0.3% (n = 360,000); in the data active = activation above about 7.5%;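 also: 0% = vehicle and 100% = reference activator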
p-CIP stab down = compounds decreasing mouse p/CIP protein stability. Q05BA5. decrease of EGFP signal, % at 10 µM. F442A p/CIP-EGFP cells, EGFP fluorescence, 16 h. actives 0.01% (n = 290,000);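 active = EGFP signal decrease of at least 30% at 10 µM or well 3 SD below plate mean, unless failing retest; inactive = the rest, including hits failing retest or dose response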
MsrA inhibitor = inhibitors of bovine MsrA. purified bovine MsrA, absorbance read-out. inhibition, % at 15.5 µM. actives 0.75% (n = 360,000);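 also: 0% = vehicle wells with enzyme and 100% = reference inhibitor wells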
MT1-MMP act inh = inhibitors of human MT1-MMP activation; HT1080 RFP-PRO-GFP cells, GFP/RFP ratio fluorescence, overnight; percent of plate control window, DMSO zero; actives 0.061% (n = 360,000); GFP/RFP ratio change, % at 20 µM;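 active = GFP/RFP ratio change of at least 30% with cell ATP level not reduced by more than half and red fluorescence within 50% of control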
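Assay system: HT1080 cells carrying an RFP-PRO-GFP reporter | Dosing: Single dose of 20 µM compound, 1% DMSO final | Incubation: Cells overnight before dosing, compound overnight, 37 °C, 5% CO2 | Evaluation: GFP/RFP fluorescence ratio | Control set: DMSO and RFP-L50D-GFP cell wells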
SKN-1 block = inhibitors of C. elegans SKN-1; inhibition, % at 21.8 µM; AID 624304; actives 0.49% (n = 360,000); C. elegans VP596 Pgst-4::GFP/RFP ratio, acrylamide-induced, 24 h;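 active = interference check ratio from 0.5 to 1.5 plus GFP to RFP signal ratio inhibition reaching or exceeding a fixed threshold, cut at about 30% in these data, passing the limit was not always enough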
MsrA inh confirm = bovine MsrA inhibition, confirmed; inhibition, % at 15.5 µM; shares compounds with MsrA inhibitor; AID 651822; actives 41% (n = 2,300); purified bovine MsrA, absorbance read-out;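 also: coupled to thioredoxin reductase with NADPH and selenocystamine and DMSO as substrate; 0% = vehicle only and 100% = full effect of reference inhibitor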
* hit, by the source's call. Only some compounds are listed: those with a hit (about 1.6% of all), similar ones and a draw of the others. Rule as the data show it, unless noted: active = inhibition above about 4.5%; inactive = the rest.

What do the screens show for `CCOC(=O)C1CCCN(C(=O)c2cnn3c(C(F)(F)F)cc(-c4ccccc4)nc23)C1` (stereo not drawn)?
bovine MsrA act: -1.5; p-CIP stab down: 3.3; MsrA inhibitor: 5.3*; MT1-MMP act inh: 1.1; SKN-1 block: 12.8; MsrA inh confirm: 2.6

How did NC(=O)c1ccc(NC(=O)CSc2nnc(C3CCCCC3)n2N)cc1 do in these assays?
bovine MsrA act: -5.2; p-CIP stab down: 13.2; MsrA inhibitor: -0.3; MT1-MMP act inh: -0.6; SKN-1 block: -2.7

What do the screens show for `Nc1ccc(-c2nc3ccc(N)cc3o2)cc1`?
bovine MsrA act: -2.0; p-CIP stab down: -14.6; MsrA inhibitor: 4.8*; MT1-MMP act inh: -1.1; SKN-1 block: 2.1; MsrA inh confirm: 5.4*

How did Cn1ccsc1=NC(=O)c1cccc(C#N)c1 do in these assays?
bovine MsrA act: -2.9; p-CIP stab down: -2.9; MsrA inhibitor: 5.5*; MT1-MMP act inh: 0.7; SKN-1 block: 19.5; MsrA inh confirm: 1.1

Results for O=C(Nc1cccc([N+](=O)[O-])c1)OCc1ccc2c(c1)OCO2 ?
MsrA inhibitor: 0.3

How did CCOc1ccc(-c2nnc(-c3ccncc3)o2)cc1OCC do in these assays?
bovine MsrA act: -3.6; p-CIP stab down: -9.7; MsrA inhibitor: 4.9*; MT1-MMP act inh: -1.6; SKN-1 block: -0.5; MsrA inh confirm: 1.7

Results for O=C(NCc1ccccc1)/C(=C\c1ccc(O)cc1)NC(=O)c1ccco1 ?
bovine MsrA act: -5.0; p-CIP stab down: -15.4; MsrA inhibitor: 4.8*; MT1-MMP act inh: -0.7; SKN-1 block: -4.5; MsrA inh confirm: 0.8

What do the screens show for `COc1ccc(CNC(=O)N(C)C[C@@H]2OCc3ccccc3-c3c(n(C)c4ccccc34)C(=O)N([C@@H](C)CO)C[C@@H]2C)cc1`?
MsrA inhibitor: 0.7

How did CCOC(=O)/C(=C/C=C/c1ccccc1)NC(=O)c1ccccc1 do in these assays?
bovine MsrA act: -5.5; p-CIP stab down: -14.0; MsrA inhibitor: 5.6*; MT1-MMP act inh: -1.0; SKN-1 block: 3.8; MsrA inh confirm: 2.0

Results for COc1ccc(-n2c(CSc3ccc(Cl)cc3)n[nH]c2=S)cc1 ?
MsrA inhibitor: 0.1

Results for O=C1c2cccc3c([N+](=O)[O-])ccc(c23)C(=O)N1CCc1ccccn1 ?
bovine MsrA act: -5.5; p-CIP stab down: -114.2; MsrA inhibitor: -0.7; MT1-MMP act inh: -137.4; SKN-1 block: -6.0

Results for COc1cc(/C=C2/NC(=O)NC2=O)cc(Br)c1OCc1cccc(C(=O)O)c1 ?
bovine MsrA act: 3.6; p-CIP stab down: 16.3; MsrA inhibitor: 5.9*; MT1-MMP act inh: -4.0; SKN-1 block: 10.5; MsrA inh confirm: 2.6

What do the screens show for `COC(=O)c1cc2c(c3c4cc(F)ccc4n(S(=O)(=O)c4cccc(C)c4)c13)C(=O)N(Cc1ccc(C(F)(F)F)cc1)C2`?
MsrA inhibitor: 1.1

How did CCCN1C(=O)c2n[nH]c(C)c2C1c1ccc2c(c1)OCO2 (stereo not drawn) do in these assays?
MsrA inhibitor: 1.0

Results for COc1cc(C=NNC(=O)c2ccccc2-n2cccc2)ccc1O ?
bovine MsrA act: -10.3; MsrA inhibitor: 2.4; MT1-MMP act inh: 1.4; SKN-1 block: -11.8

What do the screens show for `Cc1ccc(C(=O)OC(C)C(=O)Nc2ccc(S(N)(=O)=O)cc2)cc1S(=O)(=O)N1CCOCC1` (stereo not drawn)?
bovine MsrA act: -1.0; MsrA inhibitor: -0.5; MT1-MMP act inh: -1.0; SKN-1 block: 10.3

What do the screens show for `COc1ccc(CSC2=C(C#N)C(=O)NC3(CCCCC3)S2)cc1`?
bovine MsrA act: -12.6; MsrA inhibitor: 4.5; MT1-MMP act inh: -1.1; SKN-1 block: 4.2

What do the screens show for `CCOC(=O)C1=CCN(S(=O)(=O)c2ccccc2Cl)C1c1ccc(Cl)cc1` (stereo not drawn)?
MsrA inhibitor: 0.3

Results for Cc1cc(C(=O)N/N=C/c2cccc([N+](=O)[O-])c2O)n[nH]1 ?
bovine MsrA act: -1.6; p-CIP stab down: -10.2; MsrA inhibitor: 2.1; MT1-MMP act inh: -0.8; SKN-1 block: 3.5

How did COc1cc(/C=N/N=C/c2cc(OC)c(O)c(OC)c2)cc(OC)c1O do in these assays?
bovine MsrA act: -11.1; p-CIP stab down: 13.1; MsrA inhibitor: 6.0*; MT1-MMP act inh: 8.1; SKN-1 block: -5.3; MsrA inh confirm: 5.8*

Results for COc1ccc(CNS(=O)(=O)c2cc(Cl)ccc2N2CC[C@@H](O)C2)cc1 ?
MsrA inhibitor: -0.7

What do the screens show for `O=C(NN=Cc1ccco1)C(=O)Nc1cccc(C(F)(F)F)c1`?
MsrA inhibitor: 1.1

How did COc1ccc(C(=O)N(C)[C@H]2C[C@H]3c4[nH]c5c(-c6ccccc6)cccc5c4CCN3C(=O)[C@H]2[C@H](C)O)cc1 do in these assays?
MsrA inhibitor: -0.6

Results for COCCNC(=O)/C(C#N)=C/c1ccc(SC)cc1 ?
bovine MsrA act: -3.2; p-CIP stab down: -17.7; MsrA inhibitor: 4.7*; MT1-MMP act inh: 2.6; SKN-1 block: 6.6; MsrA inh confirm: 3.8

Results for CC1(C)CC(=O)c2sc(NC(=O)CN3C(=O)CCC3=O)nc2C1 ?
bovine MsrA act: -0.3; p-CIP stab down: -7.4; MsrA inhibitor: 5.0*; MT1-MMP act inh: 3.4; SKN-1 block: 2.2; MsrA inh confirm: 1.9

Results for C[C@H](O)[C@@H]1C(=O)N2CCc3c([nH]c4cccc(-c5ccccc5)c34)[C@@H]2C[C@@H]1N(C)C(=O)Nc1ccccc1 ?
MsrA inhibitor: 0.3

What do the screens show for `Cc1ccc(S(=O)(=O)N2CCN(S(=O)(=O)c3ccc(C)cc3)C2)cc1`?
bovine MsrA act: -5.1; p-CIP stab down: -6.7; MsrA inhibitor: 5.5*; MT1-MMP act inh: 1.9; SKN-1 block: -5.1; MsrA inh confirm: 1.9

Results for CCCSc1nc(N2CCOCC2)c2c(c1C#N)CCCC2 ?
bovine MsrA act: -4.3; p-CIP stab down: -10.1; MsrA inhibitor: 12.7*; MT1-MMP act inh: -4.8; SKN-1 block: -6.7; MsrA inh confirm: 11.0*

Results for Cc1nc2scc(-c3cccs3)c2c(=O)n1-n1cccc1 ?
bovine MsrA act: 1.1; p-CIP stab down: -17.2; MsrA inhibitor: 15.2*; MT1-MMP act inh: -3.0; SKN-1 block: -14.6; MsrA inh confirm: 10.5*

Results for COC(=O)C(CCSC)NC(=O)c1cc2c(n(-c3ccc(C)cc3)c1=O)CCCC2=O (stereo not drawn) ?
bovine MsrA act: -9.8; p-CIP stab down: -20.6; MsrA inhibitor: 5.5*; MT1-MMP act inh: -3.3; SKN-1 block: 0.0; MsrA inh confirm: 0.1

How did COC(=O)c1cc(S(=O)(=O)NCC2CCN(C(=O)C(=O)c3cccs3)CC2)cs1 do in these assays?
MsrA inhibitor: 0.2

What do the screens show for `Cc1ccccc1S(=O)(=O)N(C)C[C@@H]1OCc2cn(nn2)CCCC(=O)N([C@@H](C)CO)C[C@H]1C`?
MsrA inhibitor: -0.3
